Experimental data: ChEMBL document CHEMBL3526126, “Amide hydrolysis of a novel chemical series of microsomal prostaglandin E synthase-1 inhibitors induces kidney toxicity in the rat” (Drug Metab Dispos, 2013)
In brackets after ≈: the same amount, converted by molar mass.

Tests used:
Rattus norvegicus [1] = assay: Toxicity in Wistar Hannover rat kidney assessed as pale organ discoloration at 1000 umol/kg, po qd administered for 7 days measured on day 7 by necroscopic analysis; assay type: organism-based; settings: in vivo, 168 h
[2] = Drug metabolism in Sprague-Dawley rat hepatocytes assessed as formation of 4-(phenylethynyl)benzoic acid metabolite hyd at 1 to 10 uM by radio monitoring method; assay type: ADME, cell-based, Hepatocyte
Procedure, shortened: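 Hepatocytes at 1 × 10^6 cells/ml in William's medium were incubated at 37°C with gentle shaking under 5% CO2, with substrate at […]. Separation was on an Atlantis T3 column (100 × 4.6 mm) at 1 ml/min, split 1:20 to the ion source and a flow scintillation monitor. Scintillation cocktail was added at 4 ml/min through a 0.5 ml flow cell.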

Rattus norvegicus [3] = assay: Toxicity in Wistar Hannover rat kidney assessed as inflammation in renal pelvis at 1000 umol/kg, po qd administered for 7 days measured after day 8 by hematoxylin/eosin staining-based light microscopic analysis; assay type: organism-based; settings: in vivo, 168 h
Procedure, shortened: (§1)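 Wistar Hannover rats, about 8 weeks old, were gavaged once daily (10 ml/kg) for 7 days. One day after the last dose they were killed by carotid exsanguination under isoflurane/oxygen. Kidneys were fixed in buffered formalin, embedded in paraffin, sectioned, stained with hematoxylin and eosin, and examined by light microscopy.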

Rattus norvegicus [4] = assay: Toxicity in Wistar Hannover rat kidney assessed as hemorrhage in renal pelvis at 1000 umol/kg, po qd administered for 7 days measured after day 8 by hematoxylin/eosin staining-based light microscopic analysis; assay type: organism-based; settings: in vivo, 168 h; procedure, shortened: as §1
Rattus norvegicus [5] = assay: Drug metabolism in Wistar Hannover rat assessed as formation of 4-(phenylethynyl)benzoic acid conjugated with mono-oxidized and sulfate conjugated matabolite in plasma at 500 umol/kg, po qd administered for 7 days measured on day 7 by LC-MS analysis; assay type: ADME, organism-based; settings: in vivo, 168 h
[6] = Drug metabolism in Sprague-Dawley rat hepatocytes assessed as formation of 4-(phenylethynyl)benzoic acid metabolite hyd at 1 to 10 uM by LC-MS analysis; assay type: ADME, cell-based, Hepatocyte
Procedure, shortened: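 Hepatocytes at 1 × 10^6 cells/ml in William's medium incubated at 37°C with gentle shaking under 5% CO2. Substrate was at […]. Metabolites were analysed by LC-MS.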

Rattus norvegicus [7] = assay: Toxicity in Wistar Hannover rat kidney assessed as tubular degeneration /regeneration at 500 umol/kg, po qd administered for 7 days […]; assay type: organism-based; settings: in vivo, 168 h; procedure, shortened: as §1
Rattus norvegicus [8] = assay: Drug metabolism in Wistar Hannover rat assessed as formation of mono-oxidized metabolite +16 in plasma at 500 umol/kg, po qd administered for 7 days measured on day 7 by LC-MS analysis; assay type: ADME, organism-based; settings: in vivo, 168 h
[9] = Cmax in female Wistar Hannover rat at 1000 umol/kg, po qd measured on day 1; settings: in vivo
Rattus norvegicus [10] = assay: Toxicity in Wistar Hannover rat kidney assessed as papillitis at 1000 umol/kg, po qd administered for 7 days measured after day 8 by hematoxylin/eosin staining-based light microscopic analysis; assay type: organism-based; settings: in vivo, 168 h; procedure, shortened: as §1
Rattus norvegicus [11] = assay: Drug metabolism in Wistar Hannover rat assessed as formation of [14C]-4-(phenylethynyl)benzoic acid metabolite hyd in plasma at 500 umol/kg, po qd administered for 7 days measured on day 7 by radio monitoring method; assay type: ADME, organism-based; settings: in vivo, 168 h
[12] = Cmax in female Wistar Hannover rat at 500 umol/kg, po qd administered for 7 days measured on day 7; settings: in vivo
Rattus norvegicus [13] = assay: Drug metabolism in Wistar Hannover rat assessed as formation of 4-(phenylethynyl)benzoic acid metabolite conjugated with mono-oxidized metabolite in plasma at 500 umol/kg, po qd administered for 7 days measured on day 7 by LC-MS analysis; assay type: ADME, organism-based; settings: in vivo, 168 h
[14] = Solubility in rat urine at pH 7 after 5 hrs; assay type: physicochemical
Procedure, shortened: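 Samples in rat urine at pH 7.0 were incubated at 37°C for 5 hours. They were analysed by HPLC on a C18 column with photodiode array and single mass detection.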

## NS(=O)(=O)c1ccccc1S(=O)(=O)NC(=O)c1ccc(C#Cc2ccccc2)cc1
Rattus norvegicus [1]
  Activity: Toxic
[2]
  Drug metabolism: metabolite_detected
Rattus norvegicus [3]
  Activity: Toxic
Rattus norvegicus [4]
  Activity: Toxic
Rattus norvegicus [5]
  Drug metabolism: metabolite_detected
[6]
  Drug metabolism: metabolite_detected
Rattus norvegicus [7]
  Activity: Toxic
Rattus norvegicus [8]
  Drug metabolism: metabolite_detected
[9]
  Cmax: 75 µM
Rattus norvegicus [10]
  Activity: Toxic
Rattus norvegicus [11]
  Drug metabolism: metabolite_detected
[12]
  Cmax: 39 µM
Rattus norvegicus [13]
  Drug metabolism: metabolite_detected
[14]
  solubility at 5 h: 45 µM (≈ 19.8 µg/mL)
